Bioassay records (PubChem)
H9c2 TAG inh: inhibitors of triacylglycerol accumulation | H9c2 cells, Nile Red lipid (TAG) fluorescence; cells loaded with 200 µM oleic acid | inhibition, % at 12.5 µM | 230,000 compounds, 0.66% hits | AID 651582;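 active = pattern-corrected inhibition of lipid staining of at least 50% with the nuclear-stain viability signal not falling by more than 50%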
Rev-erbA mod: modulators of human Rev-erb alpha DNA binding. P20393. activity, % at 10 µM. Rev-erbα–FITC-DNA binding, fluorescence polarization, 90 min. AID 1259318. 370,000 compounds, 0.79% hits;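 active = activity above about 14%, limit read from the data; passing the limit was not always enough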
Target sequence (P20393 whole entry, looked up): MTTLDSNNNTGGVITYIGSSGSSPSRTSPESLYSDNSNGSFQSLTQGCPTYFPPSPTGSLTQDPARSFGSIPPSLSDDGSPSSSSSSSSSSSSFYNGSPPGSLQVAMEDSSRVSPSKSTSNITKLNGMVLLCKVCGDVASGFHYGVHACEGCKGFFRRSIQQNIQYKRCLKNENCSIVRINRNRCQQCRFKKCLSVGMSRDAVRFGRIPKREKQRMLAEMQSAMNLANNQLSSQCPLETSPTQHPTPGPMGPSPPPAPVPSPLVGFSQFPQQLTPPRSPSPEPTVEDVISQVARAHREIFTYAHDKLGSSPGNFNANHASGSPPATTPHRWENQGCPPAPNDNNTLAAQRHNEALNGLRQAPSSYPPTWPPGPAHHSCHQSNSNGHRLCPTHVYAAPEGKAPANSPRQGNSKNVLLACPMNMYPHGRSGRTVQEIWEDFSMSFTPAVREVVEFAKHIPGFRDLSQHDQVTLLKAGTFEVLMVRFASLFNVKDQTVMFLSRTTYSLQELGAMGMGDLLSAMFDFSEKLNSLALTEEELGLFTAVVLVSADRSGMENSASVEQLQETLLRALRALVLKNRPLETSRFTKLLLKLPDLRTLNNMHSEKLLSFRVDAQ
MIN6 prolif-1: MIN6 beta-cell proliferation induction; AID 2380; 330,000 compounds, 0.29% hits; proliferation, % at 10 µM; MIN6 cells proliferation, ATPlite luminescence, 48 h; cells starved in 0.2% serum; 100% = growth in 10% serum;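 active = compounds whose signal lies at least 3.5 SD above the mean of all wells on their plate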
iPSC survival up: increases survival of single human iPS cells | hiPSC single-cell survival, ATPlite luminescence; 100% = ROCK inhibitor wells, 0% = DMSO | AID 602274 | 360,000 compounds, 0.044% hits | survival enhancement, % at 20 µM; in the data active = survival enhancement above about 18%;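 note: cells exposed to compounds for 16 hours before the ATP read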
T cruzi repl: T. cruzi replication inhibition. AID 1885. T. cruzi beta-gal in NIH3T3, luminescence, 90 h. 300,000 compounds, 1.4% hits. inhibition, % (concentration not given with the values);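 active = mean inhibition across valid replicates above about 55%, limit read from the data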;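 note: signal also drops with host cell toxicity which is not excluded here; higher percent means less beta-gal luminescence so fewer parasites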
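System – NIH/3T3 host cells with β-galactosidase reporter T. cruzi · Doses – single 50 nL compound addition per well in DMSO · Reagent – 5000 T. cruzi trypomastigotes/well · Medium – Low-serum DMEM with 2% FBS · Timing – ≥90 h infection period, 3 h prior cell attachment · Evaluation – parasite load inhibition, % · Technique – GalScreen luminescence, 60 min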
PG9 binder: binds the HIV-1 gp120 antibody PG9; 360,000 compounds, 0.43% hits; inhibition, % at 6.7 µM; TR-FRET gp120-PG9 antibody binding; in the data active = inhibition above about 8.5%
MIN6 prolif-2: MIN6 beta-cell replication induction, confirmed; 920 tested, under 10 active; MIN6 beta-cell proliferation, ATPlite luminescence, 48 h; cells kept in 0.2% serum; scaled between 0.2% and 10% serum; AID 463095; proliferation increase, % at 50 µM; shares compounds with MIN6 prolif-1;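 active = proliferation increase above 40% at any of the four tested concentrations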
Numbers stand for hits; – = inactive; · = no result given. Hits are enriched below; roughly 2.9% of the tested compounds scored in any of these assays.

SMILES	H9c2 TAG inh	Rev-erbA mod	MIN6 prolif-1	iPSC survival up	T cruzi repl	PG9 binder	MIN6 prolif-2
COc1ccccc1CNS(=O)(=O)c1ccc(N2CCCC2)cc1Br	–	–	·	–	·	–	·
COc1ccc(C(C(=O)NCc2ccccc2)N(C(=O)c2snc(C(N)=O)c2N)c2ccccc2OC)cc1OC (centres undefined)	·	–	22	–	–	–	–
CCN(CC)CCCOC(=O)C1(c2ccccc2)CCCC1	–	–	–	–	–	–	·
C=CCn1c(N2CCN(c3ccc(OC)cc3)CC2)nc2c1c(=O)n(C)c(=O)n2C	–	–	8.3	–	–	–	–
CC(=O)Nc1ccc(S(=O)(=O)N(C)CC(=O)NNC(=O)c2cccs2)cc1	–	–	–	–	·	–	·
COc1cccc(C(=O)Cn2c(NCCCO)nc3ccccc32)c1	·	–	–	–	–	–	·
CCc1c(C)c(C#N)c2nc3ccccc3n2c1N(C)C	–	–	6.0	–	·	–	–
CCc1cc2c(=O)c(-c3ccc4c(c3)OCCO4)coc2c(CN2CCCCC2C)c1O (centres undefined)	–	–	–	–	56.5	–	·
O=[N+]([O-])c1cc(Br)c(OCc2nnc(-c3ccccc3)o2)c(Br)c1	·	–	–	–	67.2	–	·
O=C(Nc1ccc(Br)cc1F)c1ccncc1	–	–	–	–	–	–	·
COc1ccc(Cn2c(CCCO)nc3ccccc32)cc1OC	–	–	5.7	–	–	–	–
CC(C)(CNC(=S)NCCc1ccccc1)CNC(=S)NCCc1ccccc1	–	–	·	–	64.9	–	·
COC1=CC(=O)OC12CCCCC2	·	–	8.2	–	–	–	–
O=C1C=C(Nc2ccccc2)C(=O)c2ccccc21	·	–	–	–	–	–	·
COc1ccc(NC(=O)CN(C)S(=O)(=O)c2ccc(Br)s2)cc1	·	–	–	–	–	–	·
Cc1ccc(Cl)cc1NC(=O)CNCC(c1ccccc1)N(C)C (centres undefined)	·	–	–	–	–	–	·
CC(C)(C)c1ccc(C(=O)NC(=S)N2CCCCCC2)cc1	·	–	–	–	–	–	·
CCN(CC)CCCC1(CN)OCCc2ccccc21 (centres undefined)	·	–	8.4	–	–	–	–
C/C(=N/NC(=O)CNC(=O)c1ccco1)c1ccc(Cl)cc1	·	–	–	–	–	–	·
CC(=O)Nc1ccc(/C=C/c2nc3ccccc3o2)cc1	·	–	–	–	–	–	·
CCc1cc(C(=O)NNC(=O)CCN2CCN(c3ccccc3)CC2)sc1C	–	–	13	–	–	–	–
C=CCOc1ccc(-c2nc3c(c(=O)[nH]c(=O)n3CCCC)n2C)cc1OC	–	–	12	–	–	–	–
C#CCOCCOCCOCCNc1nc(N2CCN(C(=O)[C@H](CCC(=O)O)n3cc(C(N)CC(C)C)nn3)CC2)nc(N2CCN(C(=O)[C@H](CCC(=O)O)n3cc(C(N)CC(C)C)nn3)CC2)n1 (some centres undefined)	·	·	–	–	–	·	·
Brc1cccc(-c2nnc(SCc3ccon3)n2-c2ccccc2)c1	–	–	11.8	–	–	–	–
Cc1cccc(-c2c3c(=O)n(C)c(=O)n(C)c3c3cccnn23)c1	–	–	9.0	–	–	–	–
O=C(O)c1ccc(Cl)c(S(=O)(=O)NCC2CCCO2)c1 (centres undefined)	–	–	7.3	–	–	–	–
C[C@@H]1/C=C/CC(=O)N[C@H](c2ccc3ccccc3c2)[C@H](C)/C=C/CC(=O)N[C@@H]1c1ccc2ccccc2c1	·	–	·	·	·	·	·
CN1CCN(C2=C(NS(=O)(=O)c3cccs3)C(=O)c3ccccc3C2=O)CC1	–	–	–	–	–	–	·
CCOC(=O)C1C(C(=O)OC)=C(c2ccc(OC)cc2)c2ccc(OC)cc2N1S(=O)(=O)C(F)(F)F (centres undefined)	–	·	·	–	·	·	·
Cc1cc(Cl)c2oc(C(=O)N3CCN(c4ccncc4)CC3)c(C)c2c1	–	–	–	–	60.5	–	·
